Data set [1] can be described thus: Cmax in BALB/c mouse brain at 10 mg/kg, ip measured upto 24 hrs by LC-MS/MS method. It is filed as ADME, organism-based. More on the design: time < 24 hrs, dose 10 mg/kg, route ip. The settings on record: in vivo. The method in brief:
(§1)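 Male BALB/c mice aged 8–12 weeks (20–35 g) received one dose in a solution of 90% PBS pH 7.4, 5% solutol HS-15 and 5% NMP: 10 mg/kg i.p. or 50 mg/kg p.o. Three mice per time point, sampled up to 24 h. Plasma and brain were taken at each point and assayed by LC–MS/MS. Parameters came from noncompartmental analysis.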

Data set [2] is described as follows: Tmax in BALB/c mouse plasma at 10 mg/kg, ip measured upto 24 hrs by LC-MS/MS method. In kind it is ADME, organism-based. The note with it: in vivo. Summed up:
as §1

The nature of data set [3]: Selectivity index, ratio of CC50 for african green monkey Vero E6 cells to EC50 for wild type Zaire EBOV mayinga. In kind it is cell-based, Vero C1008. The settings on record: read-out: Ratio CC50/EC50.
A short description of data set [4]: Tmax in BALB/c mouse brain at 50 mg/kg, po measured upto 24 hrs by LC-MS/MS method. It is filed as ADME, organism-based. The note with it: in vivo. The method in brief:
as §1

A short description of data set [5]: AUClast in BALB/c mouse plasma at 10 mg/kg, ip measured upto 24 hrs by LC-MS/MS method. The settings on record: in vivo. More on the design: dose 10 mg/kg, time < 24 hrs, route ip. In kind it is ADME, organism-based. Summed up: as §1
Data set [6] is described as follows: Selectivity index, ratio of CC50 for human HeLa cells to EC50 for pseudotyped Ebola virus infected in HeLa cells. The note with it: read-out: Ratio CC50/EC50. It is filed as toxicity, cell-based.
Data set [7] is described as follows: Cmax in BALB/c mouse plasma at 10 mg/kg, ip measured upto 24 hrs by LC-MS/MS method. The settings on record: in vivo. In kind it is ADME, organism-based. Set-up: dose 10 mg/kg, time < 24 hrs, route ip. The method in brief: as §1
A short description of data set [8]: Tmax in BALB/c mouse brain at 10 mg/kg, ip measured upto 24 hrs by LC-MS/MS method. It is filed as ADME, organism-based. The settings on record: in vivo. Summed up:
as §1

Data set [9] can be described thus: Tmax in BALB/c mouse plasma at 50 mg/kg, po measured upto 24 hrs by LC-MS/MS method. It is filed as ADME, organism-based. The settings on record: in vivo. The method in brief: as §1
Data set [10] can be described thus: AUClast in BALB/c mouse brain at 10 mg/kg, ip measured upto 24 hrs by LC-MS/MS method. It is filed as ADME, organism-based. More on the design: time < 24 hrs, dose 10 mg/kg, route ip. The note with it: in vivo. Summed up:
as §1

Data set [11] can be described thus: Cmax in BALB/c mouse plasma at 50 mg/kg, po measured upto 24 hrs by LC-MS/MS method. More on the design: dose 50 mg/kg, time < 24 hrs, route po. It is filed as ADME, organism-based. The settings on record: in vivo. Summed up:
as §1

Data set [12] can be described thus: Inhibition of EBOV-GP to human C-terminal Flag tagged NPC1 protein protein interaction at 50 uM by ELISA. Summed up: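 GP particles were cleaved with thermolysin (250 μg/mL, 1 h, 37 °C; stopped with 1 mM phosphoramidon) and captured on plates by anti-GP mAb KZ52. Purified Flag-tagged human NPC1 domain C (10 μg/mL), expressed in HEK293T, was added with or without compound at 50 μM. Bound protein was detected with anti-Flag-HRP and TMB at 450 nm, n = 3.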
For orientation: An ELISA detects its analyte on a solid surface through an enzyme-linked reagent.

Data set [13] can be described thus: Cmax in BALB/c mouse brain at 50 mg/kg, po measured upto 24 hrs by LC-MS/MS method. It is filed as ADME, organism-based. More on the design: time < 24 hrs, dose 50 mg/kg, route po. The settings on record: in vivo. Summed up:
as §1

The nature of data set [14]: AUClast in BALB/c mouse plasma at 50 mg/kg, po measured upto 24 hrs by LC-MS/MS method. In kind it is ADME, organism-based. More on the design: time < 24 hrs, dose 50 mg/kg, route po. The settings on record: in vivo. The method in brief:
as §1

A short description of data set [15]: AUClast in BALB/c mouse brain at 50 mg/kg, po measured upto 24 hrs by LC-MS/MS method. The settings on record: in vivo. More on the design: dose 50 mg/kg, time < 24 hrs, route po. It is filed as ADME, organism-based. The method in brief:
as §1

The next data set relates to Ebolavirus. The data set can be described thus: Antiviral activity against pseudotyped Ebola virus infected in HeLa cells preincubated for 1 hr followed by viral infection and measured after 48 hrs by steady-glo luciferase assay. In kind it is functional, organism-based. The note with it: Orthoebolavirus. The method in brief:
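HeLa cells (2×10^4/well; DMEM, 10% FBS, 1% L-glutamine, 37 °C, 5% CO2) were pretreated with compound for 1 h at 37 °C, then given 5000 TCID50 of HIV-luciferase lentivirus pseudotyped with EBOV-GP. After 48 h, cells were washed, lysed and luciferase read. Primary screen was at 10 μM final. […] EC50 is the mean of three independent experiments, from normalized dose–response fits with 95% CI.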

Data set [16] in a line: Cytotoxicity against human HeLa cells assessed as reduction in cell viability incubated for 24 hrs by MTS assay. In kind it is toxicity, cell-based. The method in brief: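 HeLa cells (2×10^4/well) were grown in DMEM with 10% FBS and exposed to compound at 0–200 μM for 24 h. Viability was read by MTS reduction at 490 nm, as a percentage of untreated cells, and CC50 was derived.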

The source made the active and inactive calls. No cut-off for these calls is given here.

On to `O=C(CCNCCC1CCN(Cc2ccccc2)CC1)NN(c1ccccc1)c1ccccc1`, for which the results for the Cmax in data set [1] and in [7] were 51.03 ng/mL and 283.42 ng/mL, respectively. Further, the Tmax (as a rule, the time from dosing to the highest level) was determined as 4.8 min in data set [2], 4 h in [4], 8 h in data set [8] and 0.25 h in data set [9]. For the same molecule, the results for the selectivity ratio in data set [3] and in data set [6] were 31.5 and 115, respectively. The AUClast in data set [5] was 559.47 ng·h/mL; in data set [10] it was 1142.02 ng·h/mL.

As to `O=C(CCNCCN1CCN(Cc2ccccc2)CC1)NN(c1ccccc1)c1ccccc1`, the Tmax was 4.8 min in data set [2], 24 h in [4], 8 h in data set [8] and 0.25 h in data set [9]. Further, the results for the selectivity ratio in data set [3] and in data set [6] were 13.1 and 274, respectively. In addition, the peak concentration (Cmax) (usually the peak of the concentration-time curve) came out at 93.62 ng/mL in data set [11] and 341.33 ng/mL in [13]. Moreover, the inhibition entry in [12] is “Active”. Further, the AUClast in data set [5] came to 83.83 ng·h/mL; in [14], 152.76 ng·h/mL; in data set [15], 7109.56 ng·h/mL; in [10], 3886.74 ng·h/mL.

As for `CN(C)CCOc1ccc(/C(=C(/CCCl)c2ccccc2)c2ccccc2)cc1` [TOREMIFENE], the EC50 (as a rule, the concentration at which the effect is half-maximal) in the data set with Ebolavirus turned out to be 70 nM. Also, in [16], the CC50 (usually the concentration giving 50% cytotoxicity) at 24 h is over 100000 nM.

For the origin of these results see ChEMBL document CHEMBL5380852, “N'-Phenylacetohydrazide Derivatives as Potent Ebola Virus Entry Inhibitors with an Improved Pharmacokinetic Profile” (J Med Chem, 2023).
